CHRM5 PAM = CHRM5 positive allosteric modulation | AID 624038 | CHO-K1 hM5, Fluo-8 calcium, ACh EC20 PAM; 0% = ACh EC20, 100% = ACh EC100 | P08912 | activation, % at 3 µM | actives 0.3% (n = 360,000);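 active = activation above the run cutoff, the mean activation of all test compounds plus 3 SD, cut at about 18% in these data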
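System: CHO-K1 hM5 cells. Reagent: acetylcholine, EC20 level. Compound dosing: single dose, 3 µM nominal final test concentration. Timing: Post-acetylcholine fluorescence recording 140 s. Detection: Fluo-8 calcium fluorescence. Read-out: % activation, ACh-normalized. Benchmarks: ACh EC20 and EC100 wells. Repeats: singlicate, one well per test compound.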
M4 antag = antagonists of human muscarinic M4 receptor (CHRM4); CHO-hM4 cells, ACh EC80, Fluo-8 calcium fluorescence; inhibition, % at 3 µM; actives 0.73% (n = 360,000); AID 624125;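 active = inhibition above its plate's cutoff, the mean inhibition of sample wells plus 3 SD, cut at about 27% in these data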;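 also: 0% = acetylcholine EC80 with DMSO and 100% = DMSO without agonist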
Target sequence (P08173 whole entry, looked up): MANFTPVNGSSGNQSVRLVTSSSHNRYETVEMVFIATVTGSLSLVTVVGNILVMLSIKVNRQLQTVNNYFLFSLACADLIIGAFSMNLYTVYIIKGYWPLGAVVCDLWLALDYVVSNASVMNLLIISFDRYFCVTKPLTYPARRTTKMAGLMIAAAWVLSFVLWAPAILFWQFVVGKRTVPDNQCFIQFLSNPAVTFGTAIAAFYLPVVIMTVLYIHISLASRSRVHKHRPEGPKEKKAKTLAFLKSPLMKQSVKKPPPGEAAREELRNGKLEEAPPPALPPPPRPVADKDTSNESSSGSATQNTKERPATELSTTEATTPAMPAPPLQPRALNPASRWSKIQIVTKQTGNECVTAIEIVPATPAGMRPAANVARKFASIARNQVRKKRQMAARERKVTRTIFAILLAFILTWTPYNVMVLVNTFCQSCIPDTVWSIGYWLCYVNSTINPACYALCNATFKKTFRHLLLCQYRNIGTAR
CHRM4 agonist = agonists of human muscarinic M4 receptor (CHRM4); CHO-K1 hM4/Gqi5, Fluo-8 calcium fluorescence; vehicle 0%, full acetylcholine response 100%; activation, % at 3 µM; actives 0.14% (n = 360,000); AID 624127;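 active = activation above the run mean over all test wells plus 3 SD, cut at about 32% in these data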;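 also: peak over basal fluorescence ratio per well then scaled between controls; 0% = DMSO wells and 100% = acetylcholine at EC100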
CHRM4 PAM = positive allosteric modulators of human muscarinic M4 receptor; actives 0.4% (n = 360,000); P08173; AID 624126; CHO-K1 hM4/Gqi5, Fluo-8 calcium fluorescence, ACh EC20; 0% = ACh EC20, 100% = maximal ACh; activation, % at 3 µM;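 active = activation above its plate's cutoff, the mean activation of sample wells plus 3 SD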
M5 ag = CHRM5 agonism in calcium assay. P08912. CHO-K1 hM5 cells, Fluo-8 calcium fluorescence; 0% DMSO wells, 100% maximal acetylcholine response. activation, % at 3 µM. actives 0.19% (n = 360,000). AID 624037;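 active = activation above the run's mean over test compounds plus 3 SD, cut at about 23% in these data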;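 also: signal is peak over basal fluorescence ratio across the kinetic read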
CHRM5 antagonist = antagonists of human muscarinic M5 receptor (CHRM5) | P08912 | CHO-hM5 cells, Fluo-8 calcium fluorescence, ACh EC80 | inhibition, % at 3 µM | actives 0.59% (n = 360,000) | AID 624040;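 active = inhibition above a per-plate cutoff, the mean of that plate's test compounds plus 3 SD, cut at about 27% in these data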;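 also: 0% = acetylcholine EC80 with DMSO and 100% = DMSO without agonist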
* marks the source's active call; other numbers are inactive results; ! = a repeat was not active. Most compounds without a hit are left out; they make up all but 1.8% or so of the library.

SMILES	CHRM5 PAM	M4 antag	CHRM4 agonist	CHRM4 PAM	M5 ag	CHRM5 antagonist
C[C@H](CO)N1C[C@H](C)[C@@H](CN(C)C(=O)Nc2ccc(F)cc2)Oc2ncc(-c3ccc(F)cc3)cc2C1=O	3	-12	2	1	1	-6
CCCCn1c(NCCN(C)C)nc2c1c(=O)[nH]c(=O)n2C	22*	-4	1	12	-7	-3
CC(=O)Nc1ccc(S(=O)(=O)N(C)CC(=O)OCC(=O)Nc2cccnc2Cl)cc1	-1	27*	1	43*	4	5
Cc1ccccc1OCc1n(CC(=O)OC2CC(C)CCC2C(C)C)c2ccccc2[n+]1C (stereo unspecified)	-19	35*	3	-17	-9	44*!
O=C(Nc1ccccc1)Nc1cc(OCC(F)(F)F)cc(OCC(F)(F)F)c1	-18	10	12	-16	1	47*
Cc1cccc(CN(C(=S)Nc2c(C)cccc2C)c2cccnc2)c1	18*	-12	2	11	-13	-6
CC(C)N1CCN(Cc2cn[nH]c2C2CCCCC2)CC1CCO (stereo unspecified)	-1	2	0	-11	-4	7
COc1ccc(S(=O)(=O)Nc2cccc(/C=C/C(=O)O)c2)cc1	0	1	-1	12	-1	3
Cc1ccc(OCc2ccc(C(=O)NNC(=S)NCC3CCCO3)o2)c([N+](=O)[O-])c1 (stereo unspecified)	19*	-3	2	5	-1	-22
COCCNc1nc(NCc2ccccc2)nc2ccsc12	-22	100*	142*	-15	82*	97*
O=C(NCc1ccccc1)c1ccc(NC2=NC3CS(=O)(=O)CC3S2)cc1 (stereo unspecified)	0	2	1	0	-1	2
COc1ccc(NCc2cccnc2)cc1	0	7	1	2	4	-13
O=C(c1cc(COc2ccc3ncccc3c2)on1)N1CCCC1	-20	10	11	6	1	9
O=C(NC1CC2CCCC(C1)N2C(=O)Nc1ccccc1)C1CC1 (stereo unspecified)	1	-6	1	3	-3	8
Cc1cnc(CNC(=O)c2ccc3sc([C@@H]4O[C@H](CO)[C@H](O)[C@H](O)[C@H]4O)nc3c2)cn1	-2	7	0	-3	-1	2
C[C@H](CO)N1C[C@H](C)[C@@H](CN(C)C(=O)c2cnccn2)Oc2cc(C#CCC3CCCC3)ccc2S1(=O)=O	-2	10	2	-7	2	2
CC1CCCCN1C(C(=O)O)c1ccccc1 (stereo unspecified)	1	3	0	5	-6	-11
O=[N+]([O-])c1ccc(/C=C/C2=NN(c3ccccc3)C(c3ccco3)C2)cc1 (stereo unspecified)	-13	16	15	-9	43*	42*
Cc1ccc(-n2nnnc2-c2ccco2)cc1	10	3	0	-2	-5	4
CCNC(=S)Nc1cccc(S(=O)(=O)Nc2ccccc2OC)c1	7	-11	5	0	5	-5
CCOC(=O)C1(Cc2ccccc2C(F)(F)F)CCN(C2CCN(C(C)=O)CC2)CC1	-11	-1	1	-1	-10	10
CS(=O)(=O)Nc1ccc(C(=O)N2CCCCC2)cc1	-8	-3	3	23*	0	-4
CCN(CC)CC#CCC(O)(c1ccccc1)c1ccccc1	-35	32*	4	-25	-16	29*
COc1ccc(C(=O)Nc2cc(-c3ccccc3)nn2-c2ccccc2F)cc1	25*	-4	-1	21	-7	-13
CCC(C(=O)NCCCN1CCCC1=O)n1c2ccccc2c2nc(=O)cc(C)n21 (stereo unspecified)	-5	-13	0	4	-10	8
SMILES	CHRM5 PAM	M4 antag	CHRM4 agonist	CHRM4 PAM	M5 ag	CHRM5 antagonist
Cc1ccc(/C=N/N2CCN(Cc3cccc4ccccc34)CC2)o1	5	29*	-3	2	-3	-12
CCNS(=O)(=O)c1ccc(OCCNS(C)(=O)=O)cc1	-1	0	1	8	0	3
CCC(=O)Nc1cccc(NC(=O)CSc2nnc(C3CC3)n2C)c1	36*	-13	1	2	4	-7
O=C(CN1C(=O)CCC1=O)Nc1cccc(NC(=O)CN2C(=O)CCC2=O)c1	19*	-10	1	11	0	-2
CCOC(=O)c1sc2nc(C)nc(SC(C)C(=O)N(C)c3ccccc3)c2c1C (stereo unspecified)	-24	9	10	-6	-6	14
C=C(C)C1CC=C(C)/C(=N/NC(=O)COc2ccc(Cl)cc2)C1 (stereo unspecified)	5	-11	1	20*	-5	2
Cc1c(Cl)cccc1NC(=S)NCC1COc2ccccc2O1 (stereo unspecified)	-20	4	14	-14	-1	39*
COc1ccc(CCNC(=O)CSc2nnnn2-c2ccccc2)cc1	43*	-8	2	-4	-3	33*
Cc1nn(CC(=O)N2CCc3ccccc3C2)c(C)c1Cl	21*	-8	-1	1	-5	-11
Cc1ccc(C(=O)c2sc3nc4c(cc3c2N)CCC4)cc1	5	-6	1	21*	-1	-4
COC(=O)C1=C(C)NC(C)=C(C(=O)OCCN(C)Cc2ccccc2)C1c1cccc([N+](=O)[O-])c1 (stereo unspecified)	-19	35*	17	-18	3	17
Cc1ccc2c(c1C)NC(C(=O)O)C1CC=CC21 (stereo unspecified)	12	13	0	6	4	-17
O=C(c1ccc(F)cc1)N1CCN2C(=O)c3ccccc3C12c1ccccc1 (stereo unspecified)	-35	6	18	-24	-15	34*
CCC(C)(C)NC(=O)C1CCN(S(=O)(=O)c2cccs2)CC1	-14	2	20	-9	-1	33*
Cc1ccc(S(=O)(=O)N2CCC(N3CCN(C)CC3)CC2)cc1Cl	-13	28*	-1	-20	-8	25
O=C(CCC(=O)N1CCN(c2ccc(Cl)c(Cl)c2)CC1)c1ccccc1	-15	17	11	-9	3	27*
CCOC(=O)c1ccc(NC(=S)N2CCSC2c2ccc(Cl)cc2)cc1 (stereo unspecified)	8	28*	61*	-3	35*	15
COCC(=O)N1CCC(n2nccc2NC(=O)CCOc2ccccc2)CC1	-11	-11	0	-2	-4	22
CC(C)=NOc1nc(NC(=O)NS(=O)(=O)c2ccccc2Cl)nc(N(C)C)n1	12	-9	1	-1	0	-14
Cc1ccc(O)c(C(=O)c2cc(C#N)c(=O)n(-c3nccs3)c2)c1	-17	26	57*	-18	34*	32*
O=[N+]([O-])c1ccc(CSc2nnc(-c3cccnc3)o2)cc1	22*	5	-1	-5	6	-11

Compound activity as filed in PubChem BioAssay.
